Assay results taken from ChEMBL document CHEMBL1141763, “Limnophilaspiroketone, a highly oxygenated phenolic derivative from Limnophila geoffrayi” (J Nat Prod, 2005).

Biological target: NAD(P)H dehydrogenase [quinone] 1 (Homo sapiens) (UniProt P15559)
Test: Induction of quinone reductase
Outline: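 Quinone reductase induction measured in cultured mouse Hepa 1c1c7 hepatoma cells, following a previously described method. Activity is reported as CD, the concentration that doubles QR induction, in µg/mL.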

Sequence of NAD(P)H dehydrogenase [quinone] 1 (Homo sapiens) (P15559 whole entry): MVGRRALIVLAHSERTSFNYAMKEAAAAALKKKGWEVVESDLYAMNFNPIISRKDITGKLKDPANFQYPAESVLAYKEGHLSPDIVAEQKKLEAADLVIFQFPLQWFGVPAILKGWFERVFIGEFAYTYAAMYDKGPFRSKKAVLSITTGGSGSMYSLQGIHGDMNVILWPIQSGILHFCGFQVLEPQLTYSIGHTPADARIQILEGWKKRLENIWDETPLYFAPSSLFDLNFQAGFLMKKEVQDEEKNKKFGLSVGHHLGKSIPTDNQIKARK

Structure (SMILES) | CD [µg/mL]
COc1ccc(-c2cc(=O)c3c(O)c(OC)c(O)c(OC)c3o2)cc1 | > 20
CC1(C)CC[C@]2(C(=O)O)CC[C@]3(C)C(=CC[C@@H]4[C@@]5(C)CC[C@H](O)C(C)(C)[C@@H]5[C@H](O)C[C@]43C)[C@@H]2C1 | > 20
CC1(C)CC[C@]2(C(=O)O)CC[C@]3(C)C(=CC[C@@H]4[C@@]5(C)CC[C@H](O)[C@@](C)(CO)[C@@H]5CC[C@]43C)[C@@H]2C1 | > 20
COc1ccc(-c2cc(=O)c3c(O)c(OC)c(OC)c(OC)c3o2)cc1 | > 20
C=C(C)[C@@H]1CC[C@]2(C(=O)O)CC[C@]3(C)[C@H](CC[C@@H]4[C@@]5(C)CC[C@H](O)C(C)(C)[C@@H]5CC[C@]43C)[C@@H]12 | > 20
COC(=O)[C@@]1(O)C(OC)=C(OC)C(=O)[C@]12OC(c1ccc(O)cc1)=CC2=O | > 20
COc1c(OC)c(O)c2c(=O)cc(-c3ccc(O)cc3)oc2c1O | > 20
C[C@@H]1CC[C@]2(C(=O)O)CC[C@]3(C)C(=CC[C@@H]4[C@@]5(C)CC[C@H](O)[C@](C)(CO)[C@@H]5CC[C@]43C)[C@@H]2[C@]1(C)O | > 20
CC(C)=CCC/C(C)=C\CC/C(C)=C\Cc1cc(C(=O)O)ccc1O | > 20
